The test system of assay [1] is OVA-specific IgG, IgG1, IgG2b. As to the kind of experiment: Antibody response assay: serum OVA-specific IgG, IgG1, IgG2b by ELISA. Format: in vivo, C57BL/6J mice. To be noted: 14 days after a single immunization, i.m. with OVA, 10 mg/kg. The method, boiled down: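 Female 8-week C57BL/6J mice (ca. 20 g) injected i.m. on day 0 with 100 μg OVA (5 mg/kg) plus 200 μg (10 mg/kg) test compound in DMSO:Tween 80:saline (1:1:8); serum taken day 14. ELISA: plates coated with 5 μg/mL OVA overnight at 4 °C, blocked 1% BSA 1 h, serum (diluted in 1% BSA) 2 h, HRP anti-mouse IgG/IgG1/IgG2b 1 h RT, TMB, A450.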
For orientation: In an ELISA, binding on a coated surface is turned into a signal by an enzyme label.

The subject of assay [2] is adaptive immune response (CD4- and CD-8 dependent responses). The assay can be described thus: In vivo adjuvant activity on co-administration with OVA. Details: species or system C57BL/6J mice. The conditions noted are these: i.m. with OVA, 10 mg/kg.
The conditions of assay [3]: co-administered i.m. with ovalbumin (OVA); cited from earlier work.
Assay [4] concerns murine melanoma (B16-OVA). To be noted: combination with checkpoint inhibitor anti-PD-L1, diprovocim/OVA i.m.; cited from earlier work.
Another assay addresses mTLR1/TLR2 (Mus musculus, UniProt Q9EPQ1+Q9QUN7). It counts as cell-based, mouse (C57BL/6J). The conditions noted are these: mouse macrophages; for murine efficacy/activity in words: compared with diprovocim-1.
A further assay concerns the target hTLR1/TLR2 (Homo sapiens, UniProt O60603+Q15399). The assay can be described thus: Stimulated release of TNF-α from differentiated THP-1 cells. It counts as cell-based. To be noted: text comment on Figure 3 data, compared with diprovocim-1.
A further assay addresses TLR1 (Homo sapiens, UniProt O60603+Q15399). It counts as cell-based. To be noted: 5 nM; anti-TLR1 20 μg/mL, 1 h pretreatment. In a few lines:
(§1)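 THP-1 cells PMA-differentiated (100 nM, 24 h) then rested 24 h in fresh RPMI/10% FBS. Cells pretreated 1 h with neutralizing anti-TLR1, anti-TLR2 or anti-TLR6 (20 μg/mL) before stimulation with 5 nM test compound; no-antibody wells as control. TNF-α release was the read-out.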

The target in another assay is TLR2 (Homo sapiens, UniProt O60603+Q15399). It counts as cell-based. The conditions noted are these: 5 nM; anti-TLR2 20 μg/mL, 1 h pretreatment. The method, boiled down: as §1
In a further assay the test system is TLR4. It counts as cell-based, mouse. The conditions noted are these: 500 nM, diprovocim-X versus diprovocim-1.

mTLR1/TLR2, sequence (Q9EPQ1 26-795): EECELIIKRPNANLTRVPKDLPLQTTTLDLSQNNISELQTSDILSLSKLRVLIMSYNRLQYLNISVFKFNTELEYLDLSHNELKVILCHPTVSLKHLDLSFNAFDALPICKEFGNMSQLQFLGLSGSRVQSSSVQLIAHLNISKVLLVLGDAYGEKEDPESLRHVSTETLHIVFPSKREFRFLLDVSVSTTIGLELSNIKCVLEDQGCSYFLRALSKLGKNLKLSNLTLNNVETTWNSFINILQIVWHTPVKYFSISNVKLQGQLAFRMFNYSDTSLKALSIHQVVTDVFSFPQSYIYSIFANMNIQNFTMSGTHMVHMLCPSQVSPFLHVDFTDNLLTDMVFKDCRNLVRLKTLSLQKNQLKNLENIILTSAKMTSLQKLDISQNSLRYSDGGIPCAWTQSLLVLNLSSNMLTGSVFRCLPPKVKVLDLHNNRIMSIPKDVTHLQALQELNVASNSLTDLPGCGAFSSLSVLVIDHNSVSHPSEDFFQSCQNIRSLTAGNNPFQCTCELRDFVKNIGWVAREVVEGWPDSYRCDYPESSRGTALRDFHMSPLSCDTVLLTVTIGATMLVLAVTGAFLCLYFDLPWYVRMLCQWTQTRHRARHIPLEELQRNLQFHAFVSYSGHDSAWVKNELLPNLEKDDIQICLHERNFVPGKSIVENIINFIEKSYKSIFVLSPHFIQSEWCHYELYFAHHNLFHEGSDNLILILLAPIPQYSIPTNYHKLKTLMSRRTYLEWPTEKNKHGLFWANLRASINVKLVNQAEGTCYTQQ
mTLR1/TLR2, sequence (Q9QUN7 25-784): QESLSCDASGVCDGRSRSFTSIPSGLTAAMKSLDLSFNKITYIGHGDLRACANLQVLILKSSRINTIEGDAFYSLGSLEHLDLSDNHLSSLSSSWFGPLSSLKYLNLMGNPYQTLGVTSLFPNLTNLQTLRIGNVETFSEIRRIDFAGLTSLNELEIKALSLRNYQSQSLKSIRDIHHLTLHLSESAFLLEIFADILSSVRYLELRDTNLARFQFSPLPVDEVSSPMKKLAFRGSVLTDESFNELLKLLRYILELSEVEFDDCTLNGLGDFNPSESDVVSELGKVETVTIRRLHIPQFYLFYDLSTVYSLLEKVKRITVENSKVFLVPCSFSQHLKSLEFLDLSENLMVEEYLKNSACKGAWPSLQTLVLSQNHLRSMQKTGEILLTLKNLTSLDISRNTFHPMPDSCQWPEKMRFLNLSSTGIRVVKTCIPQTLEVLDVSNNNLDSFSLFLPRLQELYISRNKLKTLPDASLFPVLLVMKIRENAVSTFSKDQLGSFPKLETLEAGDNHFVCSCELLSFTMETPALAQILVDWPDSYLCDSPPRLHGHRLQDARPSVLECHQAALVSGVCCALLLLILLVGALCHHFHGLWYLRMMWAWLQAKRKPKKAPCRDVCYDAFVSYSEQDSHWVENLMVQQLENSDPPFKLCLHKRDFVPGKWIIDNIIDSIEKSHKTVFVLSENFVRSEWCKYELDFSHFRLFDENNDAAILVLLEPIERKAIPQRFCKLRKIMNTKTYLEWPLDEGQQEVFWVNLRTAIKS
TLR2, sequence (O60603 21-784): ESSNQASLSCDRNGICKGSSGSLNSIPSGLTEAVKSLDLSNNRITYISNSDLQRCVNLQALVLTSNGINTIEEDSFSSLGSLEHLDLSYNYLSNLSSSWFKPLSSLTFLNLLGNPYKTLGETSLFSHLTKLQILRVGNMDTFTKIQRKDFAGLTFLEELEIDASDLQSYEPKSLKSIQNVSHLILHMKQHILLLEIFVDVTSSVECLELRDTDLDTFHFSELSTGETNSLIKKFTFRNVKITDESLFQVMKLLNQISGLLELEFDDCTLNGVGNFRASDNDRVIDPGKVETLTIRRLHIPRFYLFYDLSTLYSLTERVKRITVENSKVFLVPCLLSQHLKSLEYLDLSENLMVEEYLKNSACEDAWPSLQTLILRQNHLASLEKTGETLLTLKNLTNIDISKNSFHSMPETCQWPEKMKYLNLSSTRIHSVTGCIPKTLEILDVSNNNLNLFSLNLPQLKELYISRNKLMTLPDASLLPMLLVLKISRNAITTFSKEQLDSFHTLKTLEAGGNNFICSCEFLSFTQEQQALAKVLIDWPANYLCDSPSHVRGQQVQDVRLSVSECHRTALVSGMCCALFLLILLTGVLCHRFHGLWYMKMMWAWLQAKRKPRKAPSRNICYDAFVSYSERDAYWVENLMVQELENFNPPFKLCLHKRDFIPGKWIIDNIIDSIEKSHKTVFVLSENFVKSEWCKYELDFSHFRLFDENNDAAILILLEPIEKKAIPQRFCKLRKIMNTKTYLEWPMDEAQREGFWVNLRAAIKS
TLR2, sequence (Q15399 25-786): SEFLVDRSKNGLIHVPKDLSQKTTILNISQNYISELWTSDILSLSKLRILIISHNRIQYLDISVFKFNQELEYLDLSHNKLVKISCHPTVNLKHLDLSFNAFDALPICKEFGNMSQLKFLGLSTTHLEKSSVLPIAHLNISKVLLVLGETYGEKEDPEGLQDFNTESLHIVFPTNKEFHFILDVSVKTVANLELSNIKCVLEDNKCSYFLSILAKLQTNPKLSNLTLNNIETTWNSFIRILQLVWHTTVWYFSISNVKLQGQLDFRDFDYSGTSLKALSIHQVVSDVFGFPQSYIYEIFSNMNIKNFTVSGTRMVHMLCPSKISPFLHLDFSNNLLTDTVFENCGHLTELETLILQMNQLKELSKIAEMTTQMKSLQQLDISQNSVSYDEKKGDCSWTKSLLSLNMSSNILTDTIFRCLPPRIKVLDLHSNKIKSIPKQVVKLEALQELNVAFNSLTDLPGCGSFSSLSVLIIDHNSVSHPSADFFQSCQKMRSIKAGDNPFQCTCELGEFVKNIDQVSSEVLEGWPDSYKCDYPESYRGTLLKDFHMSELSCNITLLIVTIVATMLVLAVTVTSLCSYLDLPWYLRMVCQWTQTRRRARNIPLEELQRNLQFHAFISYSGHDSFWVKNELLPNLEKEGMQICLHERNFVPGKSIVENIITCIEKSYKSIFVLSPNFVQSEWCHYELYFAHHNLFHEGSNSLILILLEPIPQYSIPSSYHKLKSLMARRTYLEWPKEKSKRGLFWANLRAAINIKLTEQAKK
hTLR1/TLR2, sequence (Q15399 25-786): as above
hTLR1/TLR2, sequence (O60603 21-784): as the sequence (O60603 21-784) above
TLR1, sequence (Q15399 25-786): as the sequence (Q15399 25-786) above
TLR1, sequence (O60603 21-784): as the sequence (O60603 21-784) above

On to `O=C(N[C@H]1C[C@@H]1c1ccccc1)[C@@H]1CN(C(=O)c2ccc(C(=O)N3C[C@@H](C(=O)N[C@H]4C[C@@H]4c4ccccc4)[C@H](C(=O)N[C@H]4C[C@@H]4c4ccccc4)C3)cc2)C[C@H]1C(=O)N[C@H]1C[C@@H]1c1ccccc1` [compound 1], for which the “OVA-specific circulating antibodies (IgG, IgG1, IgG2b)” value in assay [1] is reported as “strong responses”. Further, the “adjuvant activity in mice” value in assay [2] is “comparable adjuvant activity”; in [3], “effective adjuvant”. For the same compound, in [4], the “tumor response, B16-OVA” value is on record as “eradicated tumors”.

Regarding `CC(C)(C)OC(=O)NCCCCCCCCCCCCNC(=O)[C@@H]1CN(C(=O)c2ccc(C(=O)N3C[C@@H](C(=O)N[C@H]4C[C@@H]4c4ccccc4)[C@H](C(=O)N[C@H]4C[C@@H]4c4ccccc4)C3)cc2)C[C@H]1C(=O)N[C@H]1C[C@@H]1c1ccccc1` [compound 17, tert-Butyl (12-((3S,4S)-1-(4-((3S,4S)-3,4-bis(((1S,2R)-2-phenylcyclopropyl)carbamoyl)-pyrrolidine-1-carbonyl)benzoyl)-4-(((1S,2R)-2-phenylcyclopropyl)carbamoyl)pyrrolidine-3-carboxamido)dodecyl)carbamate], the “murine efficacy/activity in words” value on mTLR1/TLR2 was “did not display this increased or improved murine activity”.

For the compound `C#CCCCCCCCCCCCCNC(=O)[C@@H]1CN(C(=O)c2ccc(C(=O)N3C[C@@H](C(=O)N[C@H]4C[C@@H]4c4ccccc4)[C@H](C(=O)N[C@H]4C[C@@H]4c4ccccc4)C3)cc2)C[C@H]1C(=O)N[C@H]1C[C@@H]1c1ccccc1` [compound 19, (3S,4S)-1-(4-((3S,4S)-3,4-Bis(((1S,2R)-2-phenylcyclopropyl)carbamoyl)pyrrolidine-1-carbonyl)-benzoyl)-N^3-((1S,2R)-2-phenylcyclopropyl)-N^4-(tetradec-13-yn-1-yl)pyrrolidine-3,4-dicarboxamide], the “response efficacy in words” value on hTLR1/TLR2 is reported as “small improvement in the response efficacy”.

On to `O=C(NCCCCCCCCc1ccc(O)cc1)[C@@H]1CN(C(=O)c2ccc(C(=O)N3C[C@@H](C(=O)N[C@H]4C[C@@H]4c4ccccc4)[C@H](C(=O)N[C@H]4C[C@@H]4c4ccccc4)C3)cc2)C[C@H]1C(=O)N[C@H]1C[C@@H]1c1ccccc1` [compound 26, (3S,4S)-1-(4-((3S,4S)-3,4-Bis(((1S,2R)-2-phenylcyclopropyl)carbamoyl)pyrrolidine-1-carbonyl)-benzoyl)-N^3-(8-(4-hydroxyphenyl)octyl)-N^4-((1S,2R)-2-phenylcyclopropyl)pyrrolidine-3,4-dicarboxamide], for which the “murine efficacy/activity in words” value on mTLR1/TLR2 is “substantial increase in efficacy”.

Turning to `Nc1ccc(CCCCCCCCNC(=O)[C@@H]2CN(C(=O)c3ccc(C(=O)N4C[C@@H](C(=O)N[C@H]5C[C@@H]5c5ccccc5)[C@H](C(=O)N[C@H]5C[C@@H]5c5ccccc5)C4)cc3)C[C@H]2C(=O)N[C@H]2C[C@@H]2c2ccccc2)cc1` [compound 27, (3S,4S)-N^3-(8-(4-Aminophenyl)octyl)-1-(4-((3S,4S)-3,4-bis(((1S,2R)-2-phenylcyclopropyl)-carbamoyl)pyrrolidine-1-carbonyl)benzoyl)-N^4-((1S,2R)-2-phenylcyclopropyl)pyrrolidine-3,4-dicarboxamide], the “murine efficacy/activity in words” value on mTLR1/TLR2 is “substantial increase in efficacy”.

Regarding `CC(C)(C)OC(=O)NCC(=O)OCCCCCCCCCCCCNC(=O)[C@@H]1CN(C(=O)c2ccc(C(=O)N3C[C@@H](C(=O)N[C@H]4C[C@@H]4c4ccccc4)[C@H](C(=O)N[C@H]4C[C@@H]4c4ccccc4)C3)cc2)C[C@H]1C(=O)N[C@H]1C[C@@H]1c1ccccc1` [compound 35, 12-((3S,4S)-1-(4-((3S,4S)-3,4-Bis(((1S,2R)-2-phenylcyclopropyl)carbamoyl)-pyrrolidine-1-carbonyl)benzoyl)-4-(((1S,2R)-2-phenylcyclopropyl)carbamoyl)-pyrrolidine-3-carboxamido)dodecyl-2-((tert-butoxycarbonyl)amino)acetate], on mTLR1/TLR2 (EC50 compared with diprovocim-1), the “fold more active than diprovocim-1” value worked out at 2 fold. The “OVA-specific circulating antibodies (IgG, IgG1, IgG2b)” value in [1] is “strong responses”. The “adjuvant activity in mice” value in assay [2] was “matching or surpassing the in vivo activity of diprovocim-1”. On TLR1, the “dependence of TNF-α release on TLR1” value is “dependent”. In addition, the “dependence of TNF-α release on TLR2” value on TLR2 was “dependent”. Besides, in the assay on TLR4, the “efficacy as a TNF inducer in mouse macrophage cultures” value was “greater efficacy”.

On to `CC(C)(C)OC(=O)NCCOCCOCCOCCOCCC(=O)OCCCCCCCCCCCCNC(=O)[C@@H]1CN(C(=O)c2ccc(C(=O)N3C[C@@H](C(=O)N[C@H]4C[C@@H]4c4ccccc4)[C@H](C(=O)N[C@H]4C[C@@H]4c4ccccc4)C3)cc2)C[C@H]1C(=O)N[C@H]1C[C@@H]1c1ccccc1` [compound 55, 12-((3S,4S)-1-(4-((3S,4S)-3,4-Bis(((1S,2R)-2-phenylcyclopropyl)carbamoyl)pyrrolidine-1-carbonyl)benzoyl)-4-(((1S,2R)-2-phenylcyclopropyl)carbamoyl)pyrrolidine-3-carboxamido)-dodecyl 2,2-dimethyl-4-oxo-3,8,11,14,17-pentaoxa-5-azaicosan-20-oate], for which the “murine efficacy/activity in words” value at mTLR1/TLR2 is reported as “modest increase in the efficacy”.

These data come from PMC9283309 (Journal of medicinal chemistry, 2022).
